Results from ChEMBL document CHEMBL3414473.
The source made the active and inactive calls. The calls are words filed in the database; no cut-off is given here.

Key:
[1] = molecular target: T1, PH domain leucine-rich repeat-containing protein phosphatase 1 (Homo sapiens, UniProt O60346); test: Inhibition of PHLPP1-mediated reduction in phosphorylation of Akt at Ser473 in human PC3 cells after 24 hrs by Western blot analysis; assay type: cell-based; conditions: PC-3
Outline: (§1)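 LNCaP or PC-3 cells treated at various concentrations for 24 h in serum-free medium. Lysed in SDS buffer (50 mM Tris pH 8, 10 mM EDTA, 1% SDS, protease inhibitors); equal protein run on SDS-PAGE and transferred to nitrocellulose. Primary antibodies 1:1000 overnight at 4 °C, HRP secondary 1:2000; detected by ECL.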

LNCaP [2] = test: Induction of PHLPP1 localization to human LNCAP cell membrane at 10 uM after 24 hrs by immunofluorescence staining analysis; assay type: functional, cell-based
Outline: (§2)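 LNCaP cells on poly-L-lysine-coated surfaces, treated in serum-free medium for 24 h. Fixed in 4% formaldehyde, permeabilized with 0.1% Triton X-100, blocked in 1% FBS, primary antibody (1:300) overnight, then Alexa Fluor secondary 2 h; DAPI nuclei; confocal imaging with cross-sectional fluorescence intensity analysis.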

LNCaP [3] = test: Antiproliferative activity against human LNCAP cells assessed as suppression of cell viability after 24 hrs by MTT assay; assay type: functional, cell-based
Outline: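 LNCaP cells seeded at 5000/well on poly-L-lysine-coated plates in 10% FBS; 24 h later exposed to agents in serum-free medium for 24 h. Viability expressed as percent of vehicle control; IC50 derived.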

[4] = molecular target: RAC-alpha serine/threonine-protein kinase (Homo sapiens, UniProt P31749); test: Binding affinity to GST-tagged PH domain of AKT (unknown origin) by surface Plasmon resonance spectroscopy
Outline: (§3)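 SPR: GST-tagged PH domain fusion protein immobilized on CM5 chip by amine coupling to about 17000 RU. Analyte injected at 1–20 µM at 30 µL/min; DMSO in samples and running buffer ≤1% (v/v). Kd obtained from sensorgram fitting.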

LNCaP [5] = test: Induction of Akt localization to human LNCAP cell membrane at 10 uM after 24 hrs by immunofluorescence staining analysis; assay type: functional, cell-based; outline: as §2
[6] = molecular target: T1, PH domain leucine-rich repeat-containing protein phosphatase 1; test: Inhibition of PHLPP1-mediated reduction in phosphorylation of Akt at Ser473 in human LNCAP cells after 24 hrs by Western blot analysis; assay type: cell-based; outline: as §1
PrEC = test: Antiproliferative activity against human PrEC cells assessed as suppression of cell viability after 24 hrs by MTT assay in serum free medium; assay type: cell-based
[7] = molecular target: T1, PH domain leucine-rich repeat-containing protein phosphatase 1; test: Inhibition of PHLPP1-mediated reduction in phosphorylation of MDM2 in human PC3 cells after 24 hrs by Western blot analysis; assay type: cell-based; conditions: PC-3; outline: as §1
PC-3 [8] = test: In vivo antitumor efficacy in human PC3 cells xenografted athymic nude mouse assessed as decrease in phosphorylation of Akt at Ser473 in tumor at 100 mg/kg, po for 21 days relative to vehicle treated control; assay type: functional, organism-based; set-up: dose 100 mg/kg
Outline: (§4)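 Athymic nude mice given PC-3 cells sc (1 × 10⁶ per mouse); at about 50 mm³, randomized (n = 7) and dosed once daily for 21 days either ip at 50 mg/kg (vehicle saline/PEG400/DMSO/Tween 80, 65:20:10:5) or by oral gavage at 100 mg/kg (vehicle 0.5% methylcellulose/0.1% Tween 80 in water). Tumor volume measured weekly by calipers (width² × length × 0.52); phospho-proteins checked by Western blotting of tumor lysates.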

PC-3 [9] = test: In vivo antitumor efficacy in human PC3 cells xenografted athymic nude mouse assessed as inhibition of tumor growth at 50 mg/kg, ip for 21 days relative to vehicle treated control; assay type: functional, organism-based; set-up: dose 50 mg/kg; outline: as §4
[10] = molecular target: T1, PH domain leucine-rich repeat-containing protein phosphatase 1; test: Inhibition of PHLPP1-mediated reduction in phosphorylation of MDM2 in human LNCAP cells after 24 hrs by Western blot analysis; assay type: cell-based; outline: as §1
[11] = molecular target: T1, PH domain leucine-rich repeat-containing protein phosphatase 1; test: Inhibition of PHLPP1-mediated reduction in phosphorylation of Akt at Thr308 in human LNCAP cells after 24 hrs by Western blot analysis; assay type: cell-based; outline: as §1
LNCaP [12] = test: Induction of Akt-PHLPP1 complex to human LNCAP cell membrane after 24 hrs by immunofluorescence staining analysis; assay type: functional, cell-based
PC-3 [13] = test: In vivo antitumor efficacy in human PC3 cells xenografted athymic nude mouse assessed as decrease in phosphorylation of Akt at Thr308 in tumor at 100 mg/kg, po for 21 days relative to vehicle treated control; assay type: functional, organism-based; set-up: dose 100 mg/kg; outline: as §4
PC-3 [14] = test: In vivo antitumor efficacy in human PC3 cells xenografted athymic nude mouse assessed as decrease in phosphorylation of MDM2 in tumor at 100 mg/kg, po for 21 days relative to vehicle treated control; assay type: functional, organism-based; set-up: dose 100 mg/kg; outline: as §4
[15] = molecular target: T1, PH domain leucine-rich repeat-containing protein phosphatase 1; test: Inhibition of PHLPP1-mediated reduction in phosphorylation of IKK in human LNCAP cells after 24 hrs by Western blot analysis; assay type: cell-based; outline: as §1
[16] = molecular target: T1, PH domain leucine-rich repeat-containing protein phosphatase 1; test: Inhibition of PHLPP1-mediated reduction in phosphorylation of IKK in human PC3 cells after 24 hrs by Western blot analysis; assay type: cell-based; conditions: PC-3; outline: as §1
[17] = molecular target: T1, PH domain leucine-rich repeat-containing protein phosphatase 1; test: Inhibition of PHLPP1-mediated reduction in phosphorylation of Akt at Thr308 in human PC3 cells after 24 hrs by Western blot analysis; assay type: cell-based; conditions: PC-3; outline: as §1
PC-3 [18] = test: In vivo antitumor efficacy in human PC3 cells xenografted athymic nude mouse assessed as inhibition of tumor growth at 100 mg/kg, po for 21 days relative to vehicle treated control; assay type: functional, organism-based; set-up: dose 100 mg/kg; outline: as §4
PC-3 [19] = test: In vivo antitumor efficacy in human PC3 cells xenografted athymic nude mouse assessed as decrease in phosphorylation of IKK in tumor at 100 mg/kg, po for 21 days relative to vehicle treated control; assay type: functional, organism-based; set-up: dose 100 mg/kg; outline: as §4
PC-3 [20] = test: Antiproliferative activity against human PTEN-negative PC3 cells assessed as suppression of cell viability after 24 hrs by MTT assay in serum free medium; assay type: functional, cell-based
[21] = molecular target: T2, 3-phosphoinositide-dependent protein kinase 1 (Homo sapiens, UniProt O15530); test: Binding affinity to GST-tagged PH domain of PDK1 (unknown origin) by surface Plasmon resonance spectroscopy; outline: as §3
T2 sequence (O15530 whole entry): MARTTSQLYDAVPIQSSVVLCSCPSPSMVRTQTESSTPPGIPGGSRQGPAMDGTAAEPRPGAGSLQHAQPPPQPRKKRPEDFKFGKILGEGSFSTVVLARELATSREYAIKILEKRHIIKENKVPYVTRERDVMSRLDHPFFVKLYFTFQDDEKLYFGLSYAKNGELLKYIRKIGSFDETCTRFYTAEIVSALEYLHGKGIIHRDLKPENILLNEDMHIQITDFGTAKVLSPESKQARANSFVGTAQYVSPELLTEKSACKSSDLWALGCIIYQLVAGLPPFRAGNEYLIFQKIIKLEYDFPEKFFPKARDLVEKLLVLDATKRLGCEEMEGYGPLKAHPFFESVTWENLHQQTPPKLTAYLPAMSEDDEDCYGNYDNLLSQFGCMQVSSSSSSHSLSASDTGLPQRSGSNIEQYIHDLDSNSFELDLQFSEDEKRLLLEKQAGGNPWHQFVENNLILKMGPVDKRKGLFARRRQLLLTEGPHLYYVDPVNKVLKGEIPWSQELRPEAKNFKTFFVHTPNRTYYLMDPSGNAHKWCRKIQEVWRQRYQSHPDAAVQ

Scaffold protein ILK = molecular target: T3, Scaffold protein ILK (Homo sapiens, UniProt Q13418); test: Binding affinity to GST-tagged PH domain of ILK (unknown origin) by surface Plasmon resonance spectroscopy; outline: as §3
T3 sequence (Q13418 whole entry): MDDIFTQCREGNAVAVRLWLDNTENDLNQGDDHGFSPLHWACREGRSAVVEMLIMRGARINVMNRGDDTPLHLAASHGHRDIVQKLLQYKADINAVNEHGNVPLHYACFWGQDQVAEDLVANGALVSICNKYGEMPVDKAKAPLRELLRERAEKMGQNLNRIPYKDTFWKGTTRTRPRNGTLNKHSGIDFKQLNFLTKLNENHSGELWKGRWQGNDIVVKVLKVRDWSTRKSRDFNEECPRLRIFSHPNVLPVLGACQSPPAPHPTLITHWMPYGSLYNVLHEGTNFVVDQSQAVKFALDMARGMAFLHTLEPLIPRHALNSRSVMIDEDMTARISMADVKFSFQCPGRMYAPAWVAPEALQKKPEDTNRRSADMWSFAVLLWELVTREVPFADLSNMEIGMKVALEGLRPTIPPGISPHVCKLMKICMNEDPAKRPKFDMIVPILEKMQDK

[22] = molecular target: T1, PH domain leucine-rich repeat-containing protein phosphatase 1; test: Binding affinity to GST-tagged PH domain of PHLPP1 (unknown origin) by surface Plasmon resonance spectroscopy; outline: as §3
LNCaP [23] = test: Induction of PHLPP1 localization to human LNCAP cell membrane at 5 uM after 24 hrs by immunofluorescence staining analysis; assay type: functional, cell-based; outline: as §2
LNCaP [24] = test: Induction of Akt localization to human LNCAP cell membrane at 5 uM after 24 hrs by immunofluorescence staining analysis; assay type: functional, cell-based; outline: as §2

Sequence of RAC-alpha serine/threonine-protein kinase (P31749 whole entry, the tested form may be a part): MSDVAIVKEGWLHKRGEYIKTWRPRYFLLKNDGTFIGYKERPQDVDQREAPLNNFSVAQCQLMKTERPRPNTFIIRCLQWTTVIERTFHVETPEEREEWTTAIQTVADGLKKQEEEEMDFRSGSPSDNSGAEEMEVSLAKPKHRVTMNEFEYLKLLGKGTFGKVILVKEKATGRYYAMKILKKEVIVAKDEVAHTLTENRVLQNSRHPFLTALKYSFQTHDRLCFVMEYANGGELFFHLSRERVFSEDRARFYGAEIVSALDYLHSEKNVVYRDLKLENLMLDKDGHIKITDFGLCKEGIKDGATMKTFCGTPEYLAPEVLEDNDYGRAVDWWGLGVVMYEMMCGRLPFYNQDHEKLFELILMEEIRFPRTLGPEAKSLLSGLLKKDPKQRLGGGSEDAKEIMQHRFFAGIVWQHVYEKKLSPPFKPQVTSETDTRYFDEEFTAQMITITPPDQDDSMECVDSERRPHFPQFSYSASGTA
T1 sequence (O60346 whole entry, the tested form may be a part): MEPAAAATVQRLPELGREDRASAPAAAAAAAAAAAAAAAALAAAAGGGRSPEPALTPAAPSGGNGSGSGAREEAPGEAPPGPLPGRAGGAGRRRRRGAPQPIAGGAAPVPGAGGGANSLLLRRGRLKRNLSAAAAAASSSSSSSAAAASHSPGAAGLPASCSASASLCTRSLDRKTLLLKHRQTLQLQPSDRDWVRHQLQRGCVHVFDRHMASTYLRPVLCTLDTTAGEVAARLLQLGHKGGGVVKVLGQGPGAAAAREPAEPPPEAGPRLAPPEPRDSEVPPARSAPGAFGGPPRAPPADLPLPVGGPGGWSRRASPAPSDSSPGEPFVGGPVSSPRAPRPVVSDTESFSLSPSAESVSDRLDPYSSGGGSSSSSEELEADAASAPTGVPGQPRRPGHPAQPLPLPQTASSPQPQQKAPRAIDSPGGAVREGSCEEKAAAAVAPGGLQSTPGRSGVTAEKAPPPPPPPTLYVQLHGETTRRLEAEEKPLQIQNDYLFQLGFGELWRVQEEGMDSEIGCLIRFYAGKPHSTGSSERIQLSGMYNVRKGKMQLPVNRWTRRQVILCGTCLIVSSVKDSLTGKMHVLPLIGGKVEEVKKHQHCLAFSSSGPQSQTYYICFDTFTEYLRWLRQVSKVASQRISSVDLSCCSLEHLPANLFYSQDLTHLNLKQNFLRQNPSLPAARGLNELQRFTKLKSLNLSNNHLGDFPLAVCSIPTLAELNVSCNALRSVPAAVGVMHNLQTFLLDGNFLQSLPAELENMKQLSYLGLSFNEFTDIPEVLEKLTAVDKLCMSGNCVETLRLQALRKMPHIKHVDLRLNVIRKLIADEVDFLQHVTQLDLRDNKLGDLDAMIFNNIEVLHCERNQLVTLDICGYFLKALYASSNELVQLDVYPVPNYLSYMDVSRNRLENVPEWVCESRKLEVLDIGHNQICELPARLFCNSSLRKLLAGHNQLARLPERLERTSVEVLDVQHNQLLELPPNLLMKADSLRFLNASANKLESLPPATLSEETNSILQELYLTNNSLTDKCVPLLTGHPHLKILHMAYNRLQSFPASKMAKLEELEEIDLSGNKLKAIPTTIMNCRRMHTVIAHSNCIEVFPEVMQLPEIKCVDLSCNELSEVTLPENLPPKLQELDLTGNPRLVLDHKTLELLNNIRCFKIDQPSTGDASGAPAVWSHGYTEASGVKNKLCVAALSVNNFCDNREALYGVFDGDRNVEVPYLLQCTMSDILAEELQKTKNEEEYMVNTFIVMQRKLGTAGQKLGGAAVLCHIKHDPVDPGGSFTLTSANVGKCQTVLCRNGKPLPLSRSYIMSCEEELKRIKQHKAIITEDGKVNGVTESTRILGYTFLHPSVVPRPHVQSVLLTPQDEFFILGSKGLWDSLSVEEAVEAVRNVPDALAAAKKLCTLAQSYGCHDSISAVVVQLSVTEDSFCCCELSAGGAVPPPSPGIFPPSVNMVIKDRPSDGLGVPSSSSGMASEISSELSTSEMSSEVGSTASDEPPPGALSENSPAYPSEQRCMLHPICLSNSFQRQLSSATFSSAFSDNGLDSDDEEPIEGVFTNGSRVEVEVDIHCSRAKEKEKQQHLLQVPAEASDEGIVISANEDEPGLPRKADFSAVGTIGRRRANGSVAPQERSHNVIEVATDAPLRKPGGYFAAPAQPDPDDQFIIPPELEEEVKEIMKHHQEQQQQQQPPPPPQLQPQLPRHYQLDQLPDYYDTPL

CC(C)CCCC1(C)CCc2cc(S(N)(=O)=O)cc(F)c2O1 (centres undefined)
inhibition [1]: inactive | Activity (LNCaP [2]): inactive | IC50 (LNCaP [3]): 20 µM | Kd [4]: 0.35 µM | Activity (LNCaP [5]): inactive | inhibition [6]: inactive

CC(C)CCCC1(C)CCc2cc(O)cc(F)c2O1 (centres undefined)
IC50 (LNCaP [3]): 9 µM | Kd [4]: 0.34 µM

Cc1cc(O)cc2c1OC(C)(CCCC(C)C)CC2=O (centres undefined)
IC50 (LNCaP [3]): 18 µM | Kd [4]: 0.32 µM

CC(C)CCCC1(C)CCc2cc(O)ccc2O1 (centres undefined)
IC50 (LNCaP [3]): 10 µM | Kd [4]: 0.35 µM

Cc1c(O)cc2c(c1C)OC(C)(CCCC(C)C)CC2=O (centres undefined)
Kd [4]: 0.41 µM

CC(C)CCCC1(C)CCc2cc(O)cc(C(F)(F)F)c2O1 (centres undefined)
IC50 (LNCaP [3]): 8 µM | Kd [4]: 0.45 µM

CC(C)CCCC1(C)CCc2cc(N)ccc2O1 (centres undefined)
IC50 (LNCaP [3]): > 30 µM | Kd [4]: 0.21 µM

COc1cc(O)cc2c1OC(C)(CCCC(C)C)CC2 (centres undefined)
IC50 (LNCaP [3]): 26 µM | Kd [4]: 1.88 µM

CC(C)CCCC1(C)CC(=O)c2cc(O)ccc2O1 (centres undefined)
IC50 (LNCaP [3]): > 30 µM | Kd [4]: 0.28 µM

Cc1cc(O)cc2c1OC(C)(CCCC(C)C)CC2 (centres undefined)
IC50 (LNCaP [3]): 7.5 µM | Kd [4]: 0.41 µM

Cc1c(O)cc2c(c1C)O[C@](C)(CCCC(C)C)CC2
Activity (PrEC): Non-toxic | inhibition [1]: Dose-dependent effect | inhibition [7]: Dose-dependent effect | Activity (PC-3 [8]): inactive | Activity (PC-3 [9]): Active | inhibition [10]: Dose-dependent effect | inhibition [11]: inactive | Activity (LNCaP [12]): Dose-dependent effect | inhibition (PC-3 [13]): inactive | Activity (PC-3 [14]): inactive | Activity (LNCaP [2]): Active | inhibition [15]: Dose-dependent effect | inhibition [16]: Dose-dependent effect | inhibition [17]: inactive | Activity (PC-3 [18]): inactive | Activity (PC-3 [19]): inactive | Activity (LNCaP [5]): Active | inhibition [6]: Dose-dependent effect

CC(C)CCCC1(C)CCc2cc(O)cc(O)c2O1 (centres undefined)
IC50 (LNCaP [3]): 27 µM | Kd [4]: 1.18 µM

CC(C)CCCC1(C)CCc2c(O)cccc2O1 (centres undefined)
IC50 (LNCaP [3]): 11 µM | Kd [4]: 0.34 µM

Cc1c(O)cc2c(c1C)O[C@](C)(CCC[C@H](C)CCC[C@H](C)CCCC(C)C)CC2 [GAMMA-TOCOPHEROL]
IC50 (LNCaP [3]): > 100 µM

CC(C)CCCC1(C)CCc2ccc(O)c(O)c2O1 (centres undefined)
IC50 (LNCaP [3]): 23 µM | Kd [4]: 0.98 µM

Cc1cc(O)cc2c1NC(C)(CCCC(C)C)CC2 (centres undefined)
IC50 (LNCaP [3]): 10 µM | Kd [4]: 0.03 µM

Cc1c(O)cc2c(c1C)OC(C)(CCCC(C)C)CC2 (racemic)
Kd [4]: 0.52 µM

COc1cc2c(c(C)c1C)OC(C)(CCCC(C)C)CC2 (centres undefined)
Activity (PrEC): Non-toxic | Activity (PC-3 [20]): inactive | IC50 (LNCaP [3]): > 30 µM | Kd [4]: 8.5 µM

CC(C)CCCC1(C)CCc2cc(O)cc(Br)c2O1 (centres undefined)
IC50 (LNCaP [3]): 8 µM | Kd [4]: 0.39 µM

CC(C)CCCC1(C)CCc2cc(S(N)(=O)=O)cc(Br)c2O1 (centres undefined)
Activity (PrEC): Non-toxic | inhibition [1]: Dose-dependent effect | inhibition [7]: Dose-dependent effect | inhibition [10]: Dose-dependent effect | Kd [21]: 11.1 µM | inhibition [11]: inactive | Kd (Scaffold protein ILK): 13.1 µM | Kd [22]: 0.69 µM | Activity (PC-3 [20]): Active | IC50 (LNCaP [3]): 4.5 µM | Activity (LNCaP [23]): Active | inhibition [15]: Dose-dependent effect | inhibition [16]: Dose-dependent effect | inhibition [17]: inactive | Kd [4]: 0.22 µM | Activity (LNCaP [24]): Active | inhibition [6]: Dose-dependent effect
